Source: ChEMBL document CHEMBL2390862, “Enmein-type diterpenoid analogs from natural kaurene-type oridonin: Synthesis and their antitumor biological evaluation” (Eur J Med Chem, 2013)

How the values were obtained:
Format in all cases: functional, cell-based
MGC-803 = experiment: Cytotoxicity against human MGC803 cells after 72 hrs by MTT assay; settings: MGC-803, 72 h
In short: (§1)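 K562, CaEs-17, Bel-7402 and MGC-803 cells in log phase seeded at 5 × 10⁴ cells/mL, incubated with or without test compounds at 37 °C, 5% CO₂; after 72 h MTT (5 mg/mL stock) added for 4 h, formazan dissolved in DMSO, OD read at 490 nm. Negative reference 0.1% DMSO, Taxol positive control. IC50 as mean ± S.D. of three independent experiments.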

K562 = experiment: Cytotoxicity against human K562 cells after 72 hrs by MTT assay; settings: K562, 72 h; in short: as §1
[1] = Cytotoxicity against human CaEs17 cells after 72 hrs by MTT assay; settings: CaEs17, 72 h; in short: as §1
Bel-7402 = experiment: Cytotoxicity against human Bel7402 cells after 72 hrs by MTT assay; settings: Bel-7402, 72 h; in short: as §1

With `C=C1C(=O)[C@@]23C(=O)O[C@H]4CCC(C)(C)[C@H]5[C@H](O)OC[C@@]45[C@@H]2CC[C@@H]1[C@H]3OC(=O)c1ccc(C)cc1` the IC50 (MGC-803) was 610 nM, the IC50 (K562) was 140 nM and the IC50 [1] was 450 nM. The IC50 (Bel-7402) was 1010 nM.
In the case of `C=C1C(=O)[C@@]23C(=O)O[C@H]4CCC(C)(C)[C@H]5[C@H](O)OC[C@@]45[C@@H]2CC[C@@H]1[C@H]3OC(=O)c1ccc(OC)cc1`, the IC50 (MGC-803) is reported as 3330 nM, the IC50 (K562) is reported as 690 nM and the IC50 [1] is reported as 2710 nM. The IC50 (Bel-7402) was 1790 nM.
For `C=C1C(=O)[C@@]23C(=O)O[C@H]4CCC(C)(C)[C@H]5[C@H](O)OC[C@@]45[C@@H]2CC[C@@H]1[C@H]3OC(=O)c1ccc([N+](=O)[O-])cc1`, the IC50 (MGC-803) was 640 nM, the IC50 (K562) was 260 nM and the IC50 [1] was 580 nM. The IC50 (Bel-7402) was 1010 nM.
